Screens as filed in PubChem BioAssay.
OXTR agonist: human OXTR agonism; P30559; CHO-OTR cells, Fluo-8 calcium fluorescence; normalized: DMSO 0%, oxytocin 100%; hit rate 0.32% among 320,000; activation, % at 3 µM;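 active = activation above the mean of all tested compounds plus 3 SD, cutoff set per screening run, cut at about 20% in these data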;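 note: peak over basal fluorescence ratio from a 100 s FLIPR kinetic read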
Target sequence (P30559 whole entry, looked up): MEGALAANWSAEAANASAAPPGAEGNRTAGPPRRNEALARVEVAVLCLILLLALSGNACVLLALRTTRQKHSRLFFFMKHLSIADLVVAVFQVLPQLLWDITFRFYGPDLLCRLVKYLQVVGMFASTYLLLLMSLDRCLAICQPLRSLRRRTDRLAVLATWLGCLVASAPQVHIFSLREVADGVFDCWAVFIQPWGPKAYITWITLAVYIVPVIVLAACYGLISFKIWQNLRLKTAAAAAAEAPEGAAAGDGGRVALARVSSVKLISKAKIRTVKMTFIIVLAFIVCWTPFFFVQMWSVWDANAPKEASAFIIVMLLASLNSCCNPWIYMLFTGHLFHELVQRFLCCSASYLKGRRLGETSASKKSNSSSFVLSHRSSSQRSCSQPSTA
OXTR potentiator: potentiates the human oxytocin receptor response | P30559 | CHO-OTR cells, Fluo-8 calcium fluorescence, potentiator mode; 0% = oxytocin EC15, 100% = EC100 | activation, % at 3 µM | hit rate 0.061% among 320,000 | AID 2445;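 active = activation above that plate's cutoff, the mean activation of tested compounds plus 3 SD, cut at about 6.6% in these data, passing the limit was not always enough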
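System: human OTR in CHO cells; Also added: sub-maximal oxytocin, roughly EC15; Timing: compound 6 min at room temperature before oxytocin, 100 s read; Technique: Fluo-8 intracellular calcium fluorescence, ex 470-495, em 515-575 nm; Controls: oxytocin EC15 low and EC100 high; Replication: singlicate.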
TAAR1 antag: antagonists of human TAAR1; Q96RJ0; CHO RD-HGA16 TAAR1, Fluo-8 calcium fluorescence, antagonist; inhibition, % at 3 µM; hit rate 1.5% among 360,000;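 active = inhibition above a per-plate cutoff, the mean inhibition of test compounds on that plate plus 3 SD, cut at about 49% in these data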
Target sequence (Q96RJ0 whole entry, looked up): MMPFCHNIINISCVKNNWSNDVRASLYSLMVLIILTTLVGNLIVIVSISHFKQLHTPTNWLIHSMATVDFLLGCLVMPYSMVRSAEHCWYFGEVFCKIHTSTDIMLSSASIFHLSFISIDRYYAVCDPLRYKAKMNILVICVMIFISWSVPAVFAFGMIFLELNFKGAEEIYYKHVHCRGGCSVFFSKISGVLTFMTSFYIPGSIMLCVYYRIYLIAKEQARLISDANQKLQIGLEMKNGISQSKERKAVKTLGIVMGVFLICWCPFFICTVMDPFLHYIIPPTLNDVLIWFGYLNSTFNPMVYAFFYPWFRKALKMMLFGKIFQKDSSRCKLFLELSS
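Assay system: CHO-derived RD-HGA16 cells stably expressing human TAAR1 plus Gα16. Timing: 140 s kinetic read after compound, 140 s after agonist. Technique: kinetic Fluo-8 calcium fluorescence measurement. Measure: % inhibition of agonist calcium response.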
TAAR1 ag: agonists of human TAAR1. Q96RJ0. CHO RD-HGA16 TAAR1, Fluo-8 calcium fluorescence; vehicle wells 0%, saturating PEA agonist 100%. activation, % at 3 µM. hit rate 0.99% among 360,000. AID 624467;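 active = activation above the mean activation of all test compounds in the run plus 3 SD, cut at about 38% in these data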
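Test system: RD-HGA16 (CHO) cells co-expressing Gα16 and hTAAR1 / Benchmarks: DMSO vehicle as 0%, PEA at EC100 as 100% / Repeats: no replicates (n 1) / Measure: % activation from peak over basal fluorescence ratio, DMSO-to-PEA scaled / Timing: 17-24 h plating, Fluo-8 75 min 37 °C, 30 min RT / Technique: kinetic Fluo-8 calcium fluorescence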
V1R ag counter: activates human V1a receptor in oxytocin agonist counter-screen; activation, % at 3 µM; CHO-V1R cells, Fluo-8 calcium fluorescence, agonist mode; 0% DMSO, 100% 3 nM vasopressin; hit rate 0.25% among 320,000;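 active = activation above the mean activation of all tested compounds plus 3 SD, per screening run, cut at about 20% in these data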;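 note: signal is peak over basal fluorescence ratio across a 100 second FLIPR read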
TAAR1 ag confirm: confirmation of human TAAR1 agonists; shares compounds with TAAR1 ag; CHO RD-HGA16 TAAR1, Fluo-8 calcium fluorescence; scaled: DMSO 0%, maximal phenethylamine 100%; activation, % at 3 µM; hit rate 82% among 2,400;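 active = activation above a cutoff set at the run's mean compound activation plus 3 SD, cut at about 39% in these data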
Ga16 ag counter: nonselective agonist in parental cells, TAAR1 agonist counter-screen. hit rate 50% among 2,400. activation, % at 3 µM. CHO-Ga16 parental, Fluo-8 calcium fluorescence; normalized to maximal ATP response, DMSO zero. shares compounds with TAAR1 ag;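 active = activation above the run cutoff, the mean activation over all tested wells plus 3 SD, cut at about 12% in these data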
TAAR1 desens: human TAAR1 agonist that also desensitizes the receptor | shares compounds with TAAR1 ag | CHO RD-HGA16 hTAAR1, Fluo-8 calcium, beta-PEA response inhibition | inhibition, % at 3 µM | hit rate 46% among 2,400 | AID 651951;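 active = inhibition above the run cutoff, the mean inhibition of all test compounds plus 3 SD, cut at about 49% in these data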;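 note: beta-PEA stimulus applied at its EC80; loss of beta-PEA calcium signal after compound pretreatment read as receptor desensitization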
Ga16 antag count: counter-screen for TAAR1 agonists: nonselective Ga16 antagonists; shares compounds with TAAR1 ag; CHO-Ga16 ATP-induced calcium, Fluo-8 fluorescence; inhibition, % at 3 µM; hit rate 39% among 2,400; AID 651952;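 active = inhibition above the plate's mean compound inhibition plus 3 SD, computed per plate, cut at about 22% in these data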
Each line names hits and unclear results; the compound was inactive in the other large screens (follow-up assays come after a bar, where shown). In the library only some 2.3% were active in any assay of this set; here they are far more common.

Cc1ccc(NS(=O)(=O)c2ccc(C(=O)N3CCCC(C(F)(F)F)C3)cc2)cc1 (centres undefined)	OXTR agonist 53, TAAR1 antag 89, TAAR1 ag 142, V1R ag counter 49 | TAAR1 ag confirm 125 | Ga16 ag counter 90 | TAAR1 desens 88 | Ga16 antag count 48
Cc1cc(C)nc(SCCN2CCCCC2)n1	none
Cc1cccc(OCC(=O)N2CCc3ccccc3C2)c1	TAAR1 ag 55.5 | TAAR1 ag confirm 69.4 | Ga16 ag counter inactive | TAAR1 desens inactive | Ga16 antag count inactive
COC(=O)[C@H](CCSC)NC(=O)NCCc1ccccc1F	TAAR1 ag 47 | TAAR1 ag confirm 53 | Ga16 ag counter inactive | TAAR1 desens inactive | Ga16 antag count inactive
C=CCN1CC2(c3ccccc3)CN(CC=C)CC(c3ccccc3)(C1)C2=O	none
O=C(c1cc2sccc2n1Cc1ccc(F)cc1)N1CCN(c2nc3ccccc3s2)CC1	none
CCOc1ccc(OCC)c(NC(=O)C2CCN(S(=O)(=O)c3cnc[nH]3)CC2)c1	none
CNCCc1ccccn1	TAAR1 antag 58, TAAR1 ag 81 | TAAR1 ag confirm 92 | Ga16 ag counter inactive | TAAR1 desens 82 | Ga16 antag count inactive
CCC(=O)N1CCC1(C)C(=O)Nc1cc(OC)ccc1OC (centres undefined)	none (no result: OXTR agonist, OXTR potentiator, V1R ag counter)
CC(=O)n1cc([C@@H]2C=C(C(=O)N3CCN(C)CC3)O[C@H](OCc3ccc(CO)cc3)C2)c2ccccc21	none
C/C=C(\C)C(=O)OC1c2c(ccc3ccc(=O)oc23)OC(C)(C)C1OC(C)=O (centres undefined)	TAAR1 antag 62, TAAR1 ag 51 | TAAR1 ag confirm 45 | Ga16 ag counter 29 | TAAR1 desens 79 | Ga16 antag count 54
O=C(/C=C/c1cccc(Cl)c1)NCCc1ccccc1	none
COc1ccc(-c2nn(-c3ccccc3)cc2C(=O)NC(=S)NNC(=O)c2ccncc2)cc1	TAAR1 antag 56, TAAR1 ag 101 | TAAR1 ag confirm 82 | Ga16 ag counter 74 | TAAR1 desens 76 | Ga16 antag count 70
CC(C)OC(=O)c1c(NS(=O)(=O)c2ccccc2)sc2c1CCCC2	TAAR1 ag 62 | TAAR1 ag confirm inactive | Ga16 ag counter 15 | TAAR1 desens inactive | Ga16 antag count 22
CCOC(=O)c1cc(NC(=O)c2cc(C)on2)cc(C(=O)OCC)c1	TAAR1 ag 44 | TAAR1 ag confirm inactive | Ga16 ag counter inactive | TAAR1 desens inactive | Ga16 antag count inactive
O=C(CCCN1C(=O)c2ccccc2C1=O)N1CCc2ccccc2C1	TAAR1 ag 68.9 | TAAR1 ag confirm 83.4 | Ga16 ag counter inactive | TAAR1 desens inactive | Ga16 antag count inactive
COc1ccccc1Cn1c(C)c(C(=O)NCc2ccc(C#N)cc2)sc1=O	TAAR1 antag 94.3, TAAR1 ag 133.6 (no result: OXTR agonist, OXTR potentiator, V1R ag counter) | TAAR1 ag confirm 106.0 | Ga16 ag counter 69.1 | TAAR1 desens 78.3 | Ga16 antag count 44.9
O=C(C(=O)N1CCC(CNS(=O)(=O)c2cc(C(F)(F)F)cc(C(F)(F)F)c2)CC1)c1cc2ccccc2o1	none (no result: OXTR agonist, OXTR potentiator, V1R ag counter)
O=C(C1CC1)N1CCc2cc(S(=O)(=O)NCc3ccccc3)ccc21	TAAR1 ag 67.7 | TAAR1 ag confirm inactive | Ga16 ag counter inactive | TAAR1 desens inactive | Ga16 antag count inactive
CC(C)CN1CC(C)C(=O)N(c2ccccc2)C1=O (centres undefined)	TAAR1 ag 63 (no result: OXTR agonist, OXTR potentiator, V1R ag counter) | TAAR1 ag confirm inactive | Ga16 ag counter inactive | TAAR1 desens inactive | Ga16 antag count inactive
CN1CCN(C2=Cc3ccc(Cl)cc3Sc3ccc(F)cc32)CC1	TAAR1 ag 49 | TAAR1 ag confirm 57 | Ga16 ag counter 41 | TAAR1 desens 57 | Ga16 antag count 44
O=[N+]([O-])c1ccc(C2=Nn3c(Cn4nnc5ccccc54)nnc3SC2)cc1	none
Cc1[nH][nH]c(=O)c1C(c1ccc(-c2ccc(F)cc2)o1)c1c(C)[nH][nH]c1=O	none
Cc1ccc(CN(Cc2ccccn2)C(=O)Nc2c(F)cccc2F)cc1	none
CCOCCCNC(=O)C(c1ccc(OC)cc1)N(Cc1ccc2c(c1)OCO2)C(=O)c1cnccn1 (centres undefined)	none
COC(=O)C1=C(C)N(Cc2ccccc2C(F)(F)F)C(=NCc2ccc(C(F)(F)F)cc2)NC1c1cccc(Cl)c1 (centres undefined)	none (no result: OXTR agonist, OXTR potentiator, V1R ag counter)
CNC(=S)SCCOc1ccccc1C	none
COc1ccc(Cn2c(SCc3ccccc3C)nc3cc(OC)c(OC)cc3c2=N)cc1	TAAR1 ag 52 | TAAR1 ag confirm 71 | Ga16 ag counter 31 | TAAR1 desens inactive | Ga16 antag count 34
Cc1ccc(OCCCCCCN2CCNCC2)cc1	none
Nc1ccn([C@@H]2O[C@H](CNCc3cc(Br)ccc3OCc3ccccc3)[C@@H](O)[C@H]2O)c(=O)n1	none (no result: OXTR agonist, OXTR potentiator, V1R ag counter)
O=C(COC(=O)CCC1CCCC1)Nc1ccc(Cl)cn1	TAAR1 ag 46 | TAAR1 ag confirm inactive | Ga16 ag counter inactive | TAAR1 desens inactive | Ga16 antag count inactive
Cn1c(=O)c(NCCO)c2c3c(cccc31)C(=O)c1ccccc1-2	OXTR agonist 522, TAAR1 antag 58, TAAR1 ag 285, V1R ag counter 569 | TAAR1 ag confirm 52 | Ga16 ag counter 158 | TAAR1 desens inactive | Ga16 antag count 48
CCc1cccc(C)c1NC(=S)NCC(c1cccnc1)N(C)C (centres undefined)	none
CCn1c(=O)n(CC)c2cc(N3CCCC3)c(NC(=O)c3ccc(C)cc3)cc21	TAAR1 ag 45.8 | TAAR1 ag confirm inactive | Ga16 ag counter inactive | TAAR1 desens inactive | Ga16 antag count inactive
ClC(Cl)(c1nnnn1-c1ccccc1)c1nnnn1-c1ccccc1	TAAR1 ag 58.4 | TAAR1 ag confirm 52.4 | Ga16 ag counter 24.2 | TAAR1 desens inactive | Ga16 antag count 29.4
O=C(CSC1=NS(=O)(=O)c2cc(Cl)ccc2N1)NCCc1ccccc1	TAAR1 antag 80, TAAR1 ag 104 | TAAR1 ag confirm 93 | Ga16 ag counter inactive | TAAR1 desens 86 | Ga16 antag count inactive
COc1ccccc1NC(=O)c1cc(-c2cc(OC)c(OC)c(OC)c2)nc2ccccc12	none
NC(=S)N/N=C/c1cccc(O)c1O	none
